pIC50: −log10 of the molar value. Values belong to the molecule of their own block, whether it stands above or below them. Active and inactive are the calls of the source. No cut-off for these calls is given here.
How the values were obtained:
SF-295 = assay: Antiproliferative activity against human SF295 cells at 5 uM for 72 hrs by cyquant assay; assay type: functional, cell-based
U-251 [1] = assay: Antiproliferative activity against human U251MG cells at 5 uM for 72 hrs by cyquant assay; assay type: functional
Outline: (§1)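 CyQuant proliferation assay after 72 h compound exposure of cultured cells; relative viability normalized to DMSO-treated control; IC50 values derived. Glioma lines grown in RPMI or DMEM with 10% FBS and 1% nonessential amino acids.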

[2] = Cytotoxicity against mouse NIH/3T3 cells at 5uM after 72 hrs by cyquant cells; assay type: cell-based; conditions: nih3t3, 72 h; outline: as §1
MCF7 = assay: Antiproliferative activity against human MCF7 cells for 72 hrs by cyquant assay; assay type: functional, cell-based; conditions: MCF7, 72 h; outline: as §1
NIH3T3 = assay: Inhibition of Stat5 dimer DNA binding activity in EGF-stimulated mouse NIH3T3 nuclear extract expressing human EGFR at 5 uM preincubated for 30 mins followed by addition of radiolabeled probe MGFe for 30 mins by EMSA; assay type: cell-free
[3] = Cytotoxicity against mouse NIH/3T3 cells after 72 hrs by cyquant cells; assay type: cell-based; conditions: NIH3T3, 72 h; outline: as §1
[4] = Antiproliferative activity against human U373MG cells for 72 hrs by cyquant assay; assay type: functional, cell-based, U-373MG ATCC; conditions: U373 MG; outline: as §1
[5] = biological target: T1, Signal transducer and activator of transcription 3 (Homo sapiens, UniProt P40763); assay: Inhibition of Stat3 activity in human U251MG cells assessed as phosphorylated Stat3 level at 5 uM by immunoblot analysis; assay type: cell-based; conditions: U-251, TDE = time-dependent effect
[6] = Antiproliferative activity against human U251MG cells for 72 hrs by cyquant assay; assay type: functional, cell-based; conditions: U-251, 72 h; outline: as §1
MDA-MB-231 [7] = assay: Antiproliferative activity against human MDA-MB-231 cells for 72 hrs by cyquant assay; assay type: functional, cell-based; conditions: MDA-MB-231, 72 h; outline: as §1
MDA-MB-231 [8] = assay: Antiproliferative activity against human MDA-MB-231 cells at 5 uM for 72 hrs by cyquant assay; assay type: functional, cell-based
[9] = biological target: Signal transducer and activator of transcription 3 (Mus musculus) (UniProt P42227); assay: Inhibition of Stat3 dimer DNA binding activity in mouse NIH3T3/vSrc nuclear extract at 5 uM preincubated for 30 mins followed by addition of radiolabeled probe hSIE for 30 mins by EMSA
[10] = Antiproliferative activity against human SF295 cells for 72 hrs by cyquant assay; assay type: functional, cell-based; conditions: SF-295, 72 h; outline: as §1
[11] = biological target: T2, Signal transducer and activator of transcription 1 (Mus musculus) (UniProt P42225); assay: Inhibition of Stat1 dimer DNA binding activity in EGF-stimulated mouse NIH3T3 nuclear extract expressing human EGFR at 5 uM preincubated for 30 mins followed by addition of radiolabeled probe hSIE for 30 mins by EMSA
T2 sequence (whole entry): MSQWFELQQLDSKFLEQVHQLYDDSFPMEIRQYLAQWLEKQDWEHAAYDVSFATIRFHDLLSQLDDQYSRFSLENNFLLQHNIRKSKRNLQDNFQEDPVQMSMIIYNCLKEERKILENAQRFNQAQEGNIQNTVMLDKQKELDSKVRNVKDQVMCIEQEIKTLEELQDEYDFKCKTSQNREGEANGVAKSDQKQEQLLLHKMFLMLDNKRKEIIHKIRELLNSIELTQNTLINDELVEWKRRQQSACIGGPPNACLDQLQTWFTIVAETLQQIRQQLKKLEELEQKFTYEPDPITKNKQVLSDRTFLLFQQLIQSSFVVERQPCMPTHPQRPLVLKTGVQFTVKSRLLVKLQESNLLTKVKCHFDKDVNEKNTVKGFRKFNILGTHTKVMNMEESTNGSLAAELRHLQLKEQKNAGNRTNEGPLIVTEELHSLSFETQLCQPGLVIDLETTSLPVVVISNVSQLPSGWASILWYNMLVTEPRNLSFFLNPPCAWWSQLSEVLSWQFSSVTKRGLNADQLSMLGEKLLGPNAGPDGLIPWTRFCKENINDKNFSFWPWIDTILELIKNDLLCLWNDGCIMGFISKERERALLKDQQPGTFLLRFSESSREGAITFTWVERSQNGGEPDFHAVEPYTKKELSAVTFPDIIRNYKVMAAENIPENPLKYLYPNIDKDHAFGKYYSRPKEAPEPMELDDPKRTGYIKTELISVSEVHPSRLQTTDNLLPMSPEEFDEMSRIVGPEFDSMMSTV

[12] = biological target: T1, Signal transducer and activator of transcription 3; assay: Binding affinity to Stat3 (unknown origin) by NMR analysis
[13] = biological target: Signal transducer and activator of transcription 1/ 3 (Mus musculus) (UniProt P42227+P42225); assay: Inhibition of Stat1:Stat3 dimer DNA binding activity in EGF-stimulated mouse NIH3T3 nuclear extract expressing human EGFR assessed as residual activity at 5 uM preincubated for 30 mins followed by addition of radiolabeled probe hSIE for 30 mins by EMSA; assay type: cell-free
[14] = biological target: T2, Signal transducer and activator of transcription 1 (Mus musculus); assay: Inhibition of Stat1 dimer DNA binding activity in EGF-stimulated mouse NIH3T3 nuclear extract expressing human EGFR assessed as residual activity at 5 uM preincubated for 30 mins followed by addition of radiolabeled probe hSIE for 30 mins by EMSA
[15] = biological target: T1, Signal transducer and activator of transcription 3; assay: Inhibition of Stat3 activity in human U251MG cells assessed as phosphorylated Stat3 level at 5 uM after 0.5 to 24 hrs by immunoblot analysis; assay type: cell-based; conditions: U-251
Outline: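 U251MG cells treated with 5 μM compound for 0–24 h, or with 0–5 μM for 2 h. Whole-cell lysates immunoblotted for pStat3, Stat3, GAPDH. Control was 0.025% DMSO-treated cells.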

[16] = biological target: Signal transducer and activator of transcription 3 (Mus musculus) (UniProt P42227); assay: Inhibition of Stat3 dimer DNA binding activity in EGF-stimulated mouse NIH3T3 nuclear extract expressing human EGFR assessed as residual activity at 5 uM preincubated for 30 mins followed by addition of radiolabeled probe hSIE for 30 mins by EMSA
U-251 [17] = assay: Induction of apoptosis in human U251MG cells assessed as cleaved caspase 3 level at 0.5 to 10 nM after 24 to 48 hrs by immunoblot analysis; assay type: functional, cell-based
Outline: (§2)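 U251MG human glioma cells (RPMI or DMEM, 10% FBS, 1% nonessential amino acids) treated for 24 or 48 h, with paclitaxel or staurosporine run alongside. Whole-cell lysates were prepared and analysed by SDS-PAGE and immunoblotting, probing for PARP and caspase 3 cleavage as apoptosis markers.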

U-251 [18] = assay: Induction of apoptosis in human U251MG cells assessed as PARP level at 0.5 to 10 nM after 24 to 48 hrs by immunoblot analysis; assay type: functional, cell-based; outline: as §2
U-251 [19] = assay: Induction of apoptosis in human U251MG cells assessed as cleaved caspase-3 level at […] after 24 to 48 hrs by immunoblot analysis; assay type: functional, cell-based
U-251 [20] = assay: Induction of apoptosis in human U251MG cells assessed as PARP level at […] after 24 to 48 hrs by immunoblot analysis; assay type: functional, cell-based
U-251 [21] = assay: Antimitotic activity in human U251MG cells assessed as defect in chromatid structure at 0.1 uM after 15 hrs confocal microscopic analysis; assay type: functional, cell-based
Outline: (§3)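 U251MG on coverslips synchronized by double thymidine block (2 mM), released 9 h, treated 15 h (8 μM; paclitaxel 100 nM). Fixed 4% paraformaldehyde, digitonin-permeabilized, BSA-blocked, stained for β-tubulin and MAP1B with DAPI counterstain; chromatid structure and segregation scored by confocal microscopy.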

U-251 [22] = assay: Antimitotic activity in human U251MG cells assessed as defect in sister chromatid segragation at 0.1 uM after 15 hrs confocal microscopic analysis; assay type: functional, cell-based; outline: as §3

T1 sequence (P40763 whole entry): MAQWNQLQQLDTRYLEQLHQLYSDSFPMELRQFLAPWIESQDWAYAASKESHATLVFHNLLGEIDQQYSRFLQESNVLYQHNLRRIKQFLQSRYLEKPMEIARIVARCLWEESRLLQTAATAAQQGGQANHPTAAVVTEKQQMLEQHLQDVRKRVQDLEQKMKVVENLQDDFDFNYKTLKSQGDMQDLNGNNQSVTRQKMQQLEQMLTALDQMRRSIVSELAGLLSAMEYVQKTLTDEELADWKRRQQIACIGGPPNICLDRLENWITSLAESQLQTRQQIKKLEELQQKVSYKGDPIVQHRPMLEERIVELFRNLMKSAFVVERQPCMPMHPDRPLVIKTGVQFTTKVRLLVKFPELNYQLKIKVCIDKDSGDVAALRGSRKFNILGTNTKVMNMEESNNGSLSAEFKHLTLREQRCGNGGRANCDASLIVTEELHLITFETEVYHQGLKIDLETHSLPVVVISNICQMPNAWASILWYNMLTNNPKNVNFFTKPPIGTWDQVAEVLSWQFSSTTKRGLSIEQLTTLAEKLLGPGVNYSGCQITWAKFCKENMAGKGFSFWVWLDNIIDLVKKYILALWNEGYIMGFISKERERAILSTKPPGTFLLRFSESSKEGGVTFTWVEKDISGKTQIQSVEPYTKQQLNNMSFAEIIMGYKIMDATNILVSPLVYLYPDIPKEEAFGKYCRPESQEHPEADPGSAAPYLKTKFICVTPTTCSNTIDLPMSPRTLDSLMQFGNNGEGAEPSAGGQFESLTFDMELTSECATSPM
Signal transducer and activator of transcription 3 (Mus musculus), sequence (P42227 whole entry): as the sequence (P40763 whole entry) above, with E760D counted along it

pIC50 (MCF7): 5.11 | inhibition (NIH3T3): inactive | inhibition [5]: tde | pIC50 (MDA-MB-231 [7]): 5.28 | inhibition [9]: Active | inhibition [11]: inactive | Activity [12]: Dose-dependent effect
Compound: C=C(C)C(=O)O[C@H]1C[C@@H](C)[C@]2(O)CC[C@](C)(/C=C3/OC(=O)C(COC(C)=O)=C31)O2
inhibition (SF-295): Active | inhibition (U-251 [1]): Active | Activity [2]: Toxic | pIC50 [3]: 5.15 | pIC50 [4]: 5.08 | pIC50 [6]: 5.59 | inhibition (MDA-MB-231 [8]): Active | pIC50 [10]: 5.04

inhibition (NIH3T3): inactive | Activity [13]: 71% | Activity [14]: 61% | inhibition [15]: Active | inhibition [9]: Active | inhibition [11]: inactive | Activity [16]: 63%
Compound: C/C=C(/C)C(=O)O[C@H]1C[C@@H](C)[C@]2(O)CC[C@](C)(/C=C3/OC(=O)C(CO)=C31)O2
inhibition (SF-295): inactive | inhibition (U-251 [1]): Active | Activity [2]: Non-toxic | inhibition (MDA-MB-231 [8]): inactive

Compound: CN[C@@H]1C[C@H]2O[C@@](C)([C@@H]1OC)n1c3ccccc3c3c4c(c5c6ccccc6n2c5c31)C(=O)NC4
Activity (U-251 [17]): Active | Activity (U-251 [18]): Active

Compound: CC(=O)O[C@H]1C(=O)[C@@]2(C)[C@H]([C@H](OC(=O)c3ccccc3)[C@]3(O)C[C@H](OC(=O)[C@H](O)[C@@H](NC(=O)c4ccccc4)c4ccccc4)C(C)=C1C3(C)C)[C@]1(OC(C)=O)CO[C@@H]1C[C@@H]2O
Activity (U-251 [19]): Active | Activity (U-251 [20]): Active | Activity (U-251 [21]): Active | Activity (U-251 [22]): Active

Reference: ChEMBL document CHEMBL3627612, “Hirsutinolide Series Inhibit Stat3 Activity, Alter GCN1, MAP1B, Hsp105, G6PD, Vimentin, TrxR1, and Importin α-2 Expression, and Induce Antitumor Effects against Human Glioma” (J Med Chem, 2015)
